Published values collected from several papers.
Protocols differ between the studies behind these lines.
Target: Adenosine receptor A1 (ADORA1, Homo sapiens, UniProt P30542)
Residues used in one study (P30542 1-326): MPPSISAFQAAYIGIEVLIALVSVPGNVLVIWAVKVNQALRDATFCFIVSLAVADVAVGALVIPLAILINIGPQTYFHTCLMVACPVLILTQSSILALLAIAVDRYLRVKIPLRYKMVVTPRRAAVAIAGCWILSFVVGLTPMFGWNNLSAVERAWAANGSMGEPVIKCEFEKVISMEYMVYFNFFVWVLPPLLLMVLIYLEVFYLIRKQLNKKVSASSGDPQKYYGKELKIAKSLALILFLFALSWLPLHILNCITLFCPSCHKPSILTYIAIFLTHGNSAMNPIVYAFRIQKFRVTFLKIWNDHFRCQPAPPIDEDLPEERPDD

| SMILES | observed | technique | tested at | setting | inhibition |
| --- | --- | --- | --- | --- | --- |
| Cn1c(=O)[nH]c2nc[nH]c2c1=O | ligand displacement | radioligand | 30 µM | cell membranes | 78% |
| O=C(c1ccc(Cl)cc1)N(Cc1ccccc1)C1CCCCC1 | cell-free assay | – | 10 µM | – | 1.7% |
| O=C(Nc1ccc(S(=O)(=O)N2CCC(Cl)CC2)cc1)c1ccc([N+](=O)[O-])o1 | ligand displacement | radioligand | 10 µM | – | 12% |
| O[C@@H]1[C@H](O)CO[C@H]1n1cnc2c(NCc3cccc(F)c3)ncnc21 | ligand displacement | radioligand | 10 µM | cell membranes | 16% |
| O=C1N=C(N2CCCCN2)S/C1=C\c1ccc(F)cc1O | ligand displacement | radioligand | 10 µM | – | < 10% |
| CNc1ncnc2c1ncn2[C@@H]1OC[C@@H](O)[C@H]1O | ligand displacement | radioligand | 10 µM | cell membranes | < 10% |
| Ic1cccc2cnccc12 | ligand displacement | radioligand | 10 µM | – | -5% |
| Oc1cccc(Nc2nc(-c3ccc(F)cc3F)cs2)c1 | cell-free assay | – | 10 µM | – | 46.5% |
| CNC(=O)[C@@]12C[C@@H]1[C@@H](n1cnc3c(NC)nc(C#C[c-]4cccc4)nc31)[C@H](O)[C@@H]2O.[Fe+2].c1cc[cH-]c1 | ligand displacement | radioligand | 10 µM | cell membranes | 25% |
| CNc1nc(Cl)nc2c1ncn2[C@@H]1OC[C@@H](O)[C@H]1O | ligand displacement | radioligand | 10 µM | cell membranes | < 10% |
| C=CN1CCCn2c1nc1c2c(=O)n(C)c(=O)n1C | ligand displacement | radioligand | 10 µM | cell membranes | 21% |
